Source: ChEMBL document CHEMBL2086311, “UDP made a highly promising stable, potent, and selective P2Y6-receptor agonist upon introduction of a boranophosphate moiety” (Bioorg Med Chem, 2012)
Active and inactive are the calls of the source. No cut-off for these calls is given here.

Experiments:
P2Y purinoceptor 4 [1] = target: T1, P2Y purinoceptor 4 (Homo sapiens, UniProt P51582); experiment: Agonist activity at human GFP-tagged P2Y4 receptor expressed in human 1321N1 cells assessed as intracellular calcium mobilization up to 100 uM by fura2/AM-based fluorescence spectrophotometry; assay type: functional, cell-based
Procedure, shortened: (§1)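 Human P2Y2, P2Y4 or P2Y6 receptors with GFP fusion, stably expressed in 1321N1 astrocytoma cells (no endogenous P2X/P2Y), selected with 0.5 mg/mL G418. Cells on coverslips at ~80% density were loaded with 2 µM fura 2/AM plus 0.02% pluronic acid in Na-HBS pH 7.4 for 30 min at 37 °C. Nucleotide was superfused at 37 °C, usually 10^-8 to ≥10^-5 M, sometimes to 10^-4 M. Read-out was 340/380 nm excitation ratio at 510 nm emission. Values are mean maximal amplitude ± SE.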

P2Y purinoceptor 6 [2] = target: T2, P2Y purinoceptor 6 (Homo sapiens, UniProt Q15077); experiment: Agonist activity at human GFP-tagged P2Y6 receptor expressed in human 1321N1 cells assessed as intracellular calcium mobilization by fura2/AM-based fluorescence spectrophotometry; assay type: functional, cell-based; procedure, shortened: as §1
[3] = target: P2Y purinoceptor 2 (Homo sapiens) (UniProt P41231); experiment: Agonist activity at human GFP-tagged P2Y2 receptor expressed in human 1321N1 cells assessed as intracellular calcium mobilization up to 100 uM by fura2/AM-based fluorescence spectrophotometry; assay type: functional, cell-based; procedure, shortened: as §1
P2Y purinoceptor 6 [4] = target: T2, P2Y purinoceptor 6; experiment: Ratio of UDP EC50 to compound EC50 for human GFP-tagged P2Y6 receptor
Procedure, shortened: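 Human P2Y6 receptor-GFP construct stably expressed in 1321N1 astrocytoma cells (no endogenous P2X/P2Y). Cells loaded with 2 µM fura-2/AM plus 0.02% pluronic acid in Na-HBS (pH 7.4), 30 min, 37 °C. Superfused at 37 °C with nucleotide, usually 10^-8 M to at least 10^-5 M. [Ca2+]i read as 340/380 nm excitation ratio, emission 510 nm. EC50 from concentration–response curves.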

P2Y purinoceptor 4 [5] = target: T1, P2Y purinoceptor 4; experiment: Agonist activity at human GFP-tagged P2Y4 receptor expressed in human 1321N1 cells assessed as intracellular calcium mobilization by fura2/AM-based fluorescence spectrophotometry; assay type: functional, cell-based; procedure, shortened: as §1
[6] = Agonist activity at P2Y6 receptor in New Zealand White rabbit osteoclasts assessed as intracellular calcium mobilization by fura2-based microfluorimetric technique; assay type: functional, cell-based; conditions: Oryctolagus cuniculus

T2 sequence (Q15077 whole entry): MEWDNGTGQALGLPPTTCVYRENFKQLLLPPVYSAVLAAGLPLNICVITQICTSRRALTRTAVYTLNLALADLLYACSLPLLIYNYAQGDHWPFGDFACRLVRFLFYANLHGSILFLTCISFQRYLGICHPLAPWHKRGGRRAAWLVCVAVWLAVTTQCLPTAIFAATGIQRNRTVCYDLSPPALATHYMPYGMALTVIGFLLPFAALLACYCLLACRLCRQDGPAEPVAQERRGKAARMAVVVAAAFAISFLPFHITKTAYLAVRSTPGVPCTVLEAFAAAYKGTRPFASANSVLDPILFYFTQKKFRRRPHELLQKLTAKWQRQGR
T1 sequence (P51582 whole entry, the tested form may be a part): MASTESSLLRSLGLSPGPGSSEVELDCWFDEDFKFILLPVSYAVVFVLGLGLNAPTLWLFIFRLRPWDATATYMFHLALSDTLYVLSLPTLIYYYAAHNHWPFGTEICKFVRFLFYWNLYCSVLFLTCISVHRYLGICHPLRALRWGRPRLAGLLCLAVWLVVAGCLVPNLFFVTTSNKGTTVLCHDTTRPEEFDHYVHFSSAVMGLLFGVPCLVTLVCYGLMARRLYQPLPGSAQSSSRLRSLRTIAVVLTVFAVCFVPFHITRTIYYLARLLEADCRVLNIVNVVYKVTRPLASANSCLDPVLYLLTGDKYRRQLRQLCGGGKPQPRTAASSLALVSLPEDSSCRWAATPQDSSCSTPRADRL
Sequence of P2Y purinoceptor 2 (Homo sapiens) (P41231 whole entry): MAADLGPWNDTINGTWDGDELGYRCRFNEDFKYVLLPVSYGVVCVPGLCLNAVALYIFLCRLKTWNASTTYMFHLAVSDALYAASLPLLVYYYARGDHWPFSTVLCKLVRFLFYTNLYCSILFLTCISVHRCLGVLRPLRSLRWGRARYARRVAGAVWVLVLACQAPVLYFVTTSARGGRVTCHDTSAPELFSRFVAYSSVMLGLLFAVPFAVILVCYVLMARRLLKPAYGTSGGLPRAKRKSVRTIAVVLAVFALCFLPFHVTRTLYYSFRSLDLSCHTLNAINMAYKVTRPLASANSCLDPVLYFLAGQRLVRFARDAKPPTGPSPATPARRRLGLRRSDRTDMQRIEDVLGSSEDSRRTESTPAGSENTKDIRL

| SMILES | Activity (P2Y purinoceptor 4 [1]) | EC50 (P2Y purinoceptor 6 [2]) | Activity [3] | Ratio EC50 (P2Y purinoceptor 6 [4]) | EC50 (P2Y purinoceptor 4 [5]) | EC50 [6] |
| --- | --- | --- | --- | --- | --- | --- |
| B[P@](=O)(OC[C@H]1O[C@@H](n2cc(OC)c(=O)[nH]c2=O)[C@H](O)[C@@H]1O)OP(=O)(O)O | inactive | 4.3 µM | inactive | – | – | – |
| B[P@@](=O)(OC[C@H]1O[C@@H](n2cc(OC)c(=O)[nH]c2=O)[C@H](O)[C@@H]1O)OP(=O)(O)OP(=O)(O)O | inactive | 11.2 µM | inactive | – | – | – |
| B[P@](=O)(OC[C@H]1O[C@@H](n2cc(OC)c(=O)[nH]c2=O)[C@H](O)[C@@H]1O)OP(=O)(O)OP(=O)(O)O | inactive | – | inactive | – | – | – |
| B[P@@](=O)(OC[C@H]1O[C@@H](n2cc(OC)c(=O)[nH]c2=O)[C@H](O)[C@@H]1O)OP(=O)(O)O | inactive | – | inactive | 19 | – | – |
| COc1cn([C@@H]2O[C@H](COP(=O)(O)OP(=O)(O)OP(=O)(O)OC[C@H]3O[C@@H](n4cc(OC)c(=O)[nH]c4=O)[C@H](O)[C@@H]3O)[C@@H](O)[C@H]2O)c(=O)[nH]c1=O | inactive | > 10 µM | inactive | – | – | – |
| O=c1ccn([C@@H]2O[C@H](COP(=O)(O)OP(=O)(O)OP(=O)(O)O)[C@@H](O)[C@H]2O)c(=O)[nH]1 [URIDINE TRIPHOSPHATE] | – | – | – | – | 0.9 µM | – |
| B[P@](=O)(OC[C@H]1O[C@@H](n2cc(OC)c(=O)[nH]c2=O)[C@H](O)[C@@H]1O)O[P@@](=O)(O)OP(=O)(O)O | – | 20.1 µM | – | – | – | – |
| O=c1ccn([C@@H]2O[C@H](COP(=O)(O)OP(=O)(O)OP(=O)(O)OC[C@H]3O[C@@H](n4ccc(=O)[nH]c4=O)[C@@H]4OC(Cc5ccccc5)O[C@@H]43)[C@@H](O)[C@H]2O)c(=O)[nH]1 (some centres not stated) | – | – | – | – | – | 0.14 µM |
